The target of assay [1] is T1, Substance-P receptor (Homo sapiens, UniProt P25103). Description: Displacement of [125I]L-703606 from human NK1 expressed in CHO cells. Type of assay: cell-based. In general terms: Loss of bound radioactivity is the signal in a displacement assay; it reports binding, not function.
Assay [2] concerns Meriones unguiculatus. Nature of the assay: Brain penetration in gerbils assessed as inhibition of GR-73632-induced foot tapping at 1 mg/kg, iv. Format: functional. Summed up:
(§1)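 Gerbils receive the test compound by iv injection. Hindlimb thumping (foot tapping) is then elicited by central administration of an NK1 agonist. Inhibition of the thumping is scored as % inhibition at 0 h after 1 mg/kg iv, or at 24 h after 3 mg/kg. Dose titrations at 0 and 24 h give an ID50.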

The target of assay [3] is T1, Substance-P receptor. Nature of the assay: Displacement of [125I]L-703606 from human NK1 expressed in CHO cells in presence of 50% human serum at 0.1 uM. Type of assay: cell-based.
In assay [4] the target is T1, Substance-P receptor. Nature of the assay: Displacement of [125I]L-703606 from human NK1 expressed in CHO cells in presence of 50% human serum. Type of assay: cell-based.
Assay [5] is filed under the species Meriones unguiculatus. Description: Brain penetration in gerbils assessed as inhibition of GR-73632-induced foot tapping. Format: functional. The note with it: read-out: ID50 (the source's name). The method in brief:
as §1

Assay [6] has as its system Meriones unguiculatus. Nature of the assay: Brain penetration in gerbils assessed as inhibition of GR-73632-induced foot tapping at 3 mg/kg, iv after 24 hrs. Type of assay: functional. The method in brief:
as §1

The target in assay [7] is T1, Substance-P receptor. Nature of the assay: Displacement of [125I]L-703606 from human NK1 expressed in CHO cells at 0.1 uM. Type of assay: cell-based.

Calls of active or inactive are those of the source. No cut-off for these calls is given here.

T1 sequence (P25103 whole entry): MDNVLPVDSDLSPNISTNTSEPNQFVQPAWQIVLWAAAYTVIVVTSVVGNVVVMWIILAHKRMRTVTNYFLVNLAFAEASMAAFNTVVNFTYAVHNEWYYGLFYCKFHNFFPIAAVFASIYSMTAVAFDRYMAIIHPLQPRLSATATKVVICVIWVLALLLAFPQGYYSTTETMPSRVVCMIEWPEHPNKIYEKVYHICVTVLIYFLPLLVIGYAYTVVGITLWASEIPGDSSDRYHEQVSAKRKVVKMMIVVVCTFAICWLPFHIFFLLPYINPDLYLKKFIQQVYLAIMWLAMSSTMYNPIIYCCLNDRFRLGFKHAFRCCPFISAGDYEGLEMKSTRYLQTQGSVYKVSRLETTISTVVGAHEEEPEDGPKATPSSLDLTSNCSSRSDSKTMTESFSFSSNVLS

As to `C[C@@H](O[C@@H]1[C@@H](c2ccccc2)CN2C(=O)OC[C@@H]12)c1cc(C(F)(F)F)cc(C(F)(F)F)c1`, the IC50 – broadly, the concentration needed to halve the response being measured – on Substance-P receptor [1] is 1.3 nM. Also, the outcome in the assay with Meriones unguiculatus [2] was inactive. For the same molecule, the Activity on Substance-P receptor [3] came to 25%.
As to `C[C@@H](O[C@@H]1[C@@H](c2ccc(F)cc2)CN2C(=O)OC[C@H]12)c1cc(C(F)(F)F)cc(C(F)(F)F)c1`, the outcome at Substance-P receptor [4] and with Meriones unguiculatus [2] was inactive. On Substance-P receptor [1], this molecule yielded an IC50 of 1 nM.
On to `C[C@@H](O[C@H]1[C@H](c2ccc(F)cc2)CN(C(=O)OC(C)(C)C)[C@H]1CO)c1cc(C(F)(F)F)cc(C(F)(F)F)c1`, for which, at Substance-P receptor [1], the IC50 turned out to be 4.4 nM.
Consider `C[C@@H](O[C@H]1CN2C(=O)CC[C@H]2[C@@H]1c1ccc(F)cc1)c1cc(C(F)(F)F)cc(C(F)(F)F)c1`, for which the Activity on Substance-P receptor [4] is 2.2 nM. The same molecule displayed an IC50 at Substance-P receptor [1] of 0.06 nM. In addition, the ED50 in the assay listed under Meriones unguiculatus [5] came out at 0.03 mg/kg. The inhibition in vivo (usually the percentage by which the read-out fell short of the control) at 1 mg/kg with Meriones unguiculatus [2] worked out at 100%. For the same molecule, in the assay on Meriones unguiculatus [6], the inhibition in vivo at 3 mg/kg was 100%.
On Substance-P receptor [1], `C[C@@H](O[C@H]1CN(C(=O)OC(C)(C)C)[C@@H](CO)[C@@H]1c1ccccc1)c1cc(C(F)(F)F)cc(C(F)(F)F)c1` showed an IC50 of 0.63 nM.
For `C[C@H](O[C@@H]1[C@@H](c2ccc(F)cc2)CN(C(=O)OC(C)(C)C)[C@H]1CO)c1cc(C(F)(F)F)cc(C(F)(F)F)c1`, the Activity at Substance-P receptor [7] came to 41%.
`C[C@@H](O[C@@H]1[C@@H](c2ccccc2)CN2C(=O)OC[C@H]12)c1cc(C(F)(F)F)cc(C(F)(F)F)c1` showed an IC50 on Substance-P receptor [1] of 1.5 nM. In addition, the outcome in the assay on Meriones unguiculatus [2] was inactive. Besides, the Activity on Substance-P receptor [3] came out at 31%.
At Substance-P receptor [7], `C[C@H](O[C@H]1CN(C(=O)OC(C)(C)C)[C@@H](CO)[C@@H]1c1ccc(F)cc1)c1cc(C(F)(F)F)cc(C(F)(F)F)c1` had an Activity of 92%.
Same read-out and setting: under `C[C@H](O[C@H]1CN(C(=O)OC(C)(C)C)[C@@H](CO)[C@@H]1c1ccccc1)c1cc(C(F)(F)F)cc(C(F)(F)F)c1` stands 26%.
As for `C[C@@H](O[C@H]1[C@H](c2ccccc2)CN(C(=O)OC(C)(C)C)[C@H]1CO)c1cc(C(F)(F)F)cc(C(F)(F)F)c1`, the IC50 at Substance-P receptor [1] came out at 7.8 nM.
Consider `C[C@@H](O[C@H]1CN2C(=O)N(C)C[C@H]2[C@@H]1c1ccc(F)cc1)c1cc(C(F)(F)F)cc(C(F)(F)F)c1`, for which, on Substance-P receptor [4], the Activity was found to be 32 nM. The half-maximal inhibitory concentration (IC50) on Substance-P receptor [1] turned out to be 0.88 nM. In addition, the outcome with Meriones unguiculatus [2] was inactive.
On to `C[C@@H](O[C@@H]1[C@@H](c2ccc(F)cc2)CN(C(=O)OC(C)(C)C)[C@H]1CO)c1cc(C(F)(F)F)cc(C(F)(F)F)c1`, for which, on Substance-P receptor [1], the IC50 amounted to 1.2 nM.
In turn, `C[C@H](O[C@H]1[C@H](c2ccc(F)cc2)CN(C(=O)OC(C)(C)C)[C@H]1CO)c1cc(C(F)(F)F)cc(C(F)(F)F)c1` had an Activity on Substance-P receptor [7] of 39%.
For the molecule `C[C@H](O[C@@H]1[C@@H](c2ccccc2)CN(C(=O)OC(C)(C)C)[C@H]1CO)c1cc(C(F)(F)F)cc(C(F)(F)F)c1`, the Activity on Substance-P receptor [7] came to 26%.
With `C[C@@H](O[C@@H]1[C@@H](c2ccccc2)CN(C(=O)OC(C)(C)C)[C@H]1CO)c1cc(C(F)(F)F)cc(C(F)(F)F)c1`, the IC50 on Substance-P receptor [1] was 3.6 nM.
Consider `C[C@H](O[C@H]1[C@H](c2ccccc2)CN(C(=O)OC(C)(C)C)[C@H]1CO)c1cc(C(F)(F)F)cc(C(F)(F)F)c1`, for which the Activity on Substance-P receptor [7] was 13%.
Consider `C[C@@H](O[C@H]1CN2C(=O)OC[C@@H]2[C@@H]1c1ccc(F)cc1)c1cc(C(F)(F)F)cc(C(F)(F)F)c1`, for which the Activity on Substance-P receptor [4] was 37 nM. This molecule also returned a concentration for half-maximal inhibition (IC50) on Substance-P receptor [1] of 0.14 nM. Also, the inhibition in vivo at 1 mg/kg in the assay on Meriones unguiculatus [2] turned out to be 49%. Also, the inhibition in vivo at 3 mg/kg in the assay with Meriones unguiculatus [6] is 0%.
As for `C[C@@H](O[C@@H]1[C@@H](c2ccc(F)cc2)CN2C(=O)OC[C@@H]12)c1cc(C(F)(F)F)cc(C(F)(F)F)c1`, the Activity on Substance-P receptor [4] was determined as 57 nM. The same molecule registered an IC50 at Substance-P receptor [1] of 0.33 nM. In addition, the result in the assay on Meriones unguiculatus [2] was inactive.
As for `C[C@@H](O[C@H]1CN2C(=O)OC[C@@H]2[C@@H]1c1ccccc1)c1cc(C(F)(F)F)cc(C(F)(F)F)c1`, the Activity at Substance-P receptor [4] came out at 37 nM. Moreover, the IC50 at Substance-P receptor [1] came to 0.27 nM. Also, the inhibition in vivo at 1 mg/kg in the assay on Meriones unguiculatus [2] was found to be 2.5%.
Regarding `C[C@@H](O[C@H]1CN2C(=O)N(Cc3ccccc3)C[C@H]2[C@@H]1c1ccc(F)cc1)c1cc(C(F)(F)F)cc(C(F)(F)F)c1`, the result on Substance-P receptor [4] and in the assay on Meriones unguiculatus [2] was inactive. The molecule further displayed an IC50 at Substance-P receptor [1] of 2.7 nM.
Consider `C[C@@H](O[C@H]1CN2C(=O)NC[C@H]2[C@@H]1c1ccc(F)cc1)c1cc(C(F)(F)F)cc(C(F)(F)F)c1`, for which, at Substance-P receptor [4], the Activity was 2 nM. Besides, on Substance-P receptor [1], the half-inhibitory concentration (IC50) came to 0.06 nM. Also, the inhibition in vivo at 1 mg/kg in the assay with Meriones unguiculatus [2] was 100%. Besides, the inhibition in vivo at 3 mg/kg in the assay with Meriones unguiculatus [6] was determined as 8%.
On to `C[C@@H](O[C@H]1CN(C(=O)OC(C)(C)C)[C@@H](CO)[C@@H]1c1ccc(F)cc1)c1cc(C(F)(F)F)cc(C(F)(F)F)c1`, for which, on Substance-P receptor [1], the concentration for half-maximal inhibition (IC50) came to 0.28 nM. Further, in the assay on Meriones unguiculatus [2], the inhibition in vivo at 1 mg/kg was determined as 16%. Also, the inhibition in vivo at 3 mg/kg in the assay on Meriones unguiculatus [6] turned out to be 0%.

Source of the values: ChEMBL document CHEMBL1142272, “Fused bicyclic pyrrolizinones as new scaffolds for human NK1 antagonists” (Bioorg Med Chem, 2008).
